Converted amounts (≈) assume the structure as drawn. “And” between values parts separate entries of the source, which are not always exact repeats. Equal entries are not always repeated.
What was measured:
Bacillus cereus = assay: Antimicrobial activity on Bacillus cereus; format: functional
[1] = Inhibition of Protein Kinase A (PKA).
Procedure, shortened: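 PKA (1 μg/mL) phosphorylating histone IIa (1 mg/mL) with 10 μM ATP plus [γ32P]ATP, 5 mM MgCl2, 50 mM Tris pH 7.0, at 30 °C for 12 min. Stopped with 12% TCA with BSA carrier, reprecipitated. 32P incorporated into histone counted by scintillation; triplicate.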

[2] = molecular target: Protein kinase C alpha type (Homo sapiens, UniProt P17252); assay: Inhibition of Protein Kinase C(PKC)
Procedure, shortened: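 Procedure a: PKC (0.5 μg/mL) with histone IIIs (2.4 mg/mL), 10 μM ATP plus [γ32P]ATP, 10 mM MgCl2, 0.1 mM CaCl2, phosphatidylserine and diacylglycerol (10 mg/mL each), 50 mM Tris pH 7.5, at 30 °C for 12 min. TCA precipitation, histone-bound 32P counted by scintillation; triplicate.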

P388 = assay: Antiproliferative activity against P388 Murine Leukemia cells; format: functional, cell-based; conditions: Mus musculus
[3] = system: DNA topoisomerase II (Bos taurus); assay: Inhibitory activity towards Topoisomerase 2 from calf thymus
[4] = system: DNA topoisomerase I (Bos taurus); assay: Inhibitory activity towards Topoisomerase 1 from calf thymus.
B16 = assay: Antiproliferative activity against B16 mouse melanoma cells; format: functional, cell-based
Procedure, shortened: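 B16 mouse melanoma cells (EMEM, 10% FCS, 37 °C, 5% CO2) plated at 200 cells/dish, adhered 20 h, then exposed 24 h to increasing drug concentrations. Drug medium removed, PBS wash, 12 days regrowth in fresh medium.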

Mus musculus [5] = assay: Antitumor activity against mice with B16 melanoma was assessed from the ratio of median survival time of treated animals (T) to controls animals, at 16 mg/Kg; format: functional
Procedure, shortened: (§1)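 Male B6D2F1 mice given 0.5 × 10⁶ B16 melanoma cells subcutaneously on the dorsum on day 0 (cells maintained in MEM culture). Drug given intraperitoneally on days 1, 5 and 9. Controls received DMSO–olive oil solvent. Six mice per treated group, 12 controls. Median survival time compared with controls, reported as oncostatic index T/C × 100.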

Mus musculus [6] = assay: Antitumor activity against mice with B16 melanoma was assessed from the ratio of median survival time of treated animals (T) to controls animals, at 2 mg/Kg; format: functional; procedure, shortened: as §1
Mus musculus [7] = assay: Antitumor activity against mice with B16 melanoma was assessed from the ratio of median survival time of treated animals (T) to controls animals, at 64 mg/Kg; format: functional; procedure, shortened: as §1
Mus musculus [8] = assay: Antitumor activity against mice with P388 leukemia cell was assessed from the ratio of median survival time of treated animals (T) to controls animals, at 16 mg/Kg; format: functional
Procedure, shortened: (§2)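 Male B6D2F1 mice injected intraperitoneally with 1×10^6 P388 leukemia cells on day 0 (line kept by weekly intraperitoneal passage in male DBA/2 mice). Drug given intraperitoneally on days 1, 5 and 9. Controls received DMSO–olive oil solvent. Six mice per treated group, 12 controls. Median survival time compared with controls, reported as oncostatic index T/C × 100.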

Mus musculus [9] = assay: Antitumor activity against mice with P388 leukemia cell was assessed from the ratio of median survival time of treated animals (T) to controls animals, at 2 mg/Kg; format: functional; procedure, shortened: as §2
Mus musculus [10] = assay: Antitumor activity against mice with P388 leukemia cell was assessed from the ratio of median survival time of treated animals (T) to controls animals, at 64 mg/Kg; format: functional; procedure, shortened: as §2
Mus musculus [11] = assay: In vivo efficacy study on mice with P388 Leukemia Cells determined after administration of 16 mg/kg/day dosage; format: functional; procedure, shortened: as §2
Mus musculus [12] = assay: In vivo efficacy study on mice with P388 Leukemia Cells determined after administration of 2 mg/kg/day dosage; format: functional; procedure, shortened: as §2
Mus musculus [13] = assay: In vivo efficacy study on mice with P388 Leukemia Cells determined after administration of 64 mg/kg/day dosage; format: functional; procedure, shortened: as §2
Mus musculus [14] = assay: In vivo efficacy study on mice with B16 Melanoma cells determined after administration of 2 mg/kg/day dosage; format: functional, Melanoma cell; procedure, shortened: as §1
Mus musculus [15] = assay: In vivo efficacy study on mice with B16 Melanoma Cells determined after administration of 64 mg/kg/day dosage; format: functional; procedure, shortened: as §1
Mus musculus [16] = assay: In vivo efficacy study on mice with B16 Melanoma cells determined after administration of 16 mg/kg/day dosage; format: functional, Melanoma cell; procedure, shortened: as §1

Row | Compound | MIC (Bacillus cereus) [µg/mL] | IC50 [1] [µM] | IC50 [2] [µM] | IC50 (P388) [µM] | MIC [3] [µg/mL] | MIC [4] [µg/mL] | IC50 (B16) [µM] | further results
1 | O=C1NCc2c1c1c3cccc(Cl)c3[nH]c1c1[nH]c3c(Cl)cccc3c21 | 6.25 (≈ 16.4 µM) | > 100 | > 100 | 3.5 | > 10 | > 10 |  | 
2 | CO[C@H]1[C@H](O)[C@@H](O)[C@H](n2c3ccccc3c3c4c(c5c6ccccc6[nH]c5c32)C(=O)NC4=O)O[C@@H]1CO | > 50 | > 100 | > 100 | 3.5 | > 10 | 1 (≈ 1.99 µM) | 17.5 | 
3 | COC1C(CO)OC(n2c3ccccc3c3c4c(c5c6ccccc6[nH]c5c32)C(=O)N(NC=O)C4=O)C(O)C1O (configuration not stated) | 25 (≈ 45.9 µM) |  | > 100 | 0.3 | > 10 | 0.1 (≈ 0.184 µM) |  | 
4 | COC1C(CO)OC(n2c3c(Cl)cccc3c3c4c(c5c6cccc(Cl)c6[nH]c5c32)C(=O)N(O)C4=O)C(O)C1O (configuration not stated) | 3.1 (≈ 5.29 µM) |  | 68 | 0.5 | > 10 | 0.3 (≈ 0.512 µM) | 0.7 | 
5 | NN1C(=O)c2c(c3c4ccccc4[nH]c3c3[nH]c4ccccc4c23)C1=O | > 50 | 44.6 | 43.5 | > 10 |  |  | > 250 | 
6 | O=C1NC(=O)c2c1c1c3cccc(Cl)c3[nH]c1c1[nH]c3c(Cl)cccc3c21 | > 50 | > 100 | > 100 | > 10 |  |  | 24 | 
7 | O=C1NC(=O)c2c1c1c3ccccc3[nH]c1c1[nH]c3ccccc3c21 [STAUROSPORINE AGLYCON] | > 50 | 60 |  | 4 |  |  | > 100 | 
8 | O=C1c2c(c3c4ccccc4[nH]c3c3[nH]c4ccccc4c23)C(=O)N1O | > 50 | 41.5 | 79.2 | > 10 | > 10 | > 10 | 4.6 | T/C x100 (Mus musculus [5]): 128; T/C x100 (Mus musculus [6]): 112; T/C x100 (Mus musculus [7]): 112; T/C x100 (Mus musculus [8]): 100; T/C x100 (Mus musculus [9]): 104; T/C x100 (Mus musculus [10]): 100; Mean survival in days (Mus musculus [11]): 11; Mean survival in days (Mus musculus [12]): 11.5; Mean survival in days (Mus musculus [13]): 11; Mean survival in days (Mus musculus [14]): 27.5; Mean survival in days (Mus musculus [15]): 27.5; Mean survival in days (Mus musculus [16]): 31.5
9 | O=C1NC(O)c2c1c1c3ccccc3[nH]c1c1[nH]c3ccccc3c21 (configuration not stated) | 6.25 (≈ 19.1 µM) | 34 |  | 0.3 |  |  |  | 
10 | COC1C(CO)OC(n2c3c(Cl)cccc3c3c4c(c5c6cccc(Cl)c6[nH]c5c32)C(=O)N(NC=O)C4=O)C(O)C1O (configuration not stated) | 3.1 (≈ 5.05 µM) |  | > 100 | 0.3 | > 10 | 1 (≈ 1.63 µM) |  | 
11 | COC1C(CO)OC(n2c3c(Cl)cccc3c3c4c(c5c6cccc(Cl)c6[nH]c5c32)CNC4=O)C(O)C1O (configuration not stated) | 3.1 (≈ 5.57 µM) | > 100 | 28.8 | 3 | > 10 | 1 (≈ 1.8 µM) | > 125 | 
12 | COC1C(CO)OC(n2c3c(Cl)cccc3c3c4c(c5c6cccc(Cl)c6[nH]c5c32)C(=O)N(N)C4=O)C(O)C1O (configuration not stated) | 0.8 (≈ 1.37 µM) |  | > 100 | 0.1 | > 10 | 0.1 (≈ 0.171 µM) | 0.3 | 
13 | O=CNN1C(=O)c2c(c3c4cccc(Cl)c4[nH]c3c3[nH]c4c(Cl)cccc4c23)C1=O | > 50 |  | > 100 | > 10 |  |  |  | 
14 | O=C1NC(O)c2c1c1c3cccc(Cl)c3[nH]c1c1[nH]c3c(Cl)cccc3c21 (configuration not stated) | > 50 | > 100 | > 100 | 9 | > 10 | > 10 | 8.4 | 
15 | CO[C@H]1[C@H](O)[C@@H](O)[C@H](n2c3c(Cl)cccc3c3c4c(c5c6cccc(Cl)c6[nH]c5c32)C(=O)NC4=O)O[C@@H]1CO [REBECCAMYCIN] | 6.25 (≈ 11 µM) | > 100 |  | 0.3 |  |  | 0.48 | T/C x100 (Mus musculus [5]): 112; T/C x100 (Mus musculus [6]): 124; T/C x100 (Mus musculus [7]): 106; T/C x100 (Mus musculus [8]): 150; T/C x100 (Mus musculus [9]): 136; T/C x100 (Mus musculus [10]): 164; Mean survival in days (Mus musculus [11]): 16.5; Mean survival in days (Mus musculus [12]): 15; Mean survival in days (Mus musculus [13]): 18; Mean survival in days (Mus musculus [14]): 30.5; Mean survival in days (Mus musculus [16]): 27.5 and 26
16 | O=C1c2c(c3c4ccccc4[nH]c3c3[nH]c4ccccc4c23)C(=O)N1CCO | > 50 |  | > 100 | 7 | > 10 | > 10 | > 150 | 
17 | COC1C(CO)OC(n2c3ccccc3c3c4c(c5c6ccccc6[nH]c5c32)C(=O)N(N)C4=O)C(O)C1O (configuration not stated) | 50 (≈ 96.8 µM) |  | > 100 | 0.3 | > 10 | 0.1 (≈ 0.194 µM) | 4.1 | 
18 | COC1C(CO)OC(n2c3ccccc3c3c4c(c5c6ccccc6[nH]c5c32)CNC4=O)C(O)C1O (configuration not stated) | 12.5 (≈ 25.6 µM) |  | 3.7 | 3 | > 10 | 0.01 (≈ 0.0205 µM) |  | 
19 | O=CNN1C(=O)c2c(c3c4ccccc4[nH]c3c3[nH]c4ccccc4c23)C1=O | 50 (≈ 136 µM) |  | > 100 | 3.5 | > 10 | 1 (≈ 2.71 µM) | > 100 | 
20 | COC1C(CO)OC(n2c3ccccc3c3c4c(c5c6ccccc6[nH]c5c32)C(=O)N(O)C4=O)C(O)C1O (configuration not stated) | 25 (≈ 48.3 µM) |  | 40 | 3 | > 10 | 0.1 (≈ 0.193 µM) | 5.8 | 
21 | NN1C(=O)c2c(c3c4cccc(Cl)c4[nH]c3c3[nH]c4c(Cl)cccc4c23)C1=O |  |  | > 100 | > 10 | > 10 | > 10 | 17 | 

From ChEMBL document CHEMBL1129573, “Structure-activity relationships in a series of substituted indolocarbazoles: topoisomerase I and protein kinase C inhibition and antitumoral and antimicrobial properties” (J Med Chem, 1996)
